What was measured:
Blood = experiment: Drug uptake in C57BL mouse bloodstream at 176 umol/kg administered with high fat diet after 2 weeks by HPLC/UV analysis; assay type: ADME, tissue-based; settings: po, 336 h
Outline: (§1)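 Mice received the lipid-mimetic derivatives chronically for 2 weeks. Pterostilbene and its metabolites were then quantified in blood and organs, and values are reported as mean ± st. dev. across animals.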

[1] = molecular target: T1, Pancreatic triacylglycerol lipase (Sus scrofa, UniProt P00591); experiment: Prodrug conversion assessed as porcine pancreatic lipase-mediated formation of 1,3-dihydroxypropan-2-yl 10-((4-(3,5-dimethoxystyryl)phenoxy)carbonylamino)decanoate by measuring hydrolysis rate constant K2 by HPLC/UV analysis; assay type: ADME; settings: pig
T1 sequence (P00591 whole entry): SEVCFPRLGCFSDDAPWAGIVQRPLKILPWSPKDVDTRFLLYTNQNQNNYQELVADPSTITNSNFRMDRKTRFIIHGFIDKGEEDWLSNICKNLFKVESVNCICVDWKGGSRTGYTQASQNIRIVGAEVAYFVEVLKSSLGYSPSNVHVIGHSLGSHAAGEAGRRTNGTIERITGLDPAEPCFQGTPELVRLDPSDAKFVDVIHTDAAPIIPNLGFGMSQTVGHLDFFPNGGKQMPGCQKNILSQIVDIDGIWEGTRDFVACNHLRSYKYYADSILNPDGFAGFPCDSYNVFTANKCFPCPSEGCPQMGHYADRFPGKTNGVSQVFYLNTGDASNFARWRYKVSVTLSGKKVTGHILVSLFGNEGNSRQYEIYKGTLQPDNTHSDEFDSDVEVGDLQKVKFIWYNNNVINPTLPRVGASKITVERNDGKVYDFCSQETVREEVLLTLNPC

[2] = Drug uptake in C57BL mouse visceral adipose tissue assessed as retention time at 176 umol/kg administered with high fat diet after 2 weeks by HPLC/UV analysis; assay type: ADME; settings: in vivo, po, 336 h
Liver = experiment: Drug uptake in C57BL mouse liver at 176 umol/kg administered with high fat diet after 2 weeks by HPLC/UV analysis; assay type: ADME, tissue-based; settings: in vivo, po, 336 h; outline: as §1
[3] = molecular target: T1, Pancreatic triacylglycerol lipase; experiment: Prodrug conversion assessed as porcine pancreatic lipase-mediated formation of 2-(10-((4-(3,5-dimethoxystyryl)phenoxy)carbonylamino)decanoyloxy)-3-hydroxypropyl oleate by measuring hydrolysis rate constant K1 by HPLC/UV analysis; assay type: ADME; settings: pig
[4] = molecular target: T1, Pancreatic triacylglycerol lipase; experiment: Prodrug conversion assessed as porcine pancreatic lipase-mediated formation of 10-((4-(3,5-dimethoxystyryl)phenoxy)carbonylamino)decanoic acid by measuring hydrolysis rate constant K3 by HPLC/UV analysis; assay type: ADME; settings: pig
[5] = Drug uptake in C57BL mouse subcutaneous adipose tissue at 176 umol/kg administered with high fat diet after 2 weeks by HPLC/UV analysis; assay type: ADME; settings: in vivo, po, 336 h; outline: as §1
[6] = Drug uptake in C57BL mouse visceral adipose tissue at 176 umol/kg administered with high fat diet after 2 weeks by HPLC/UV analysis; assay type: ADME; settings: in vivo, po, 336 h; outline: as §1
[7] = molecular target: T1, Pancreatic triacylglycerol lipase; experiment: Prodrug conversion assessed as porcine pancreatic lipase-mediated formation of 1-(10-((4-(3,5-dimethoxystyryl)phenoxy)carbonylamino)decanoyloxy)-3-hydroxypropan-2-yl oleate, 10-((4-(3,5-dimethoxystyryl)phenoxy)carbonylamino)decanoic acid by measuring hydrolysis rate constant K1 by HPLC/UV analysis; assay type: ADME; settings: pig
[8] = molecular target: T1, Pancreatic triacylglycerol lipase; experiment: Prodrug conversion assessed as porcine pancreatic lipase-mediated formation of 10-((4-(3,5-dimethoxystyryl)phenoxy)carbonylamino)decanoic acid by measuring hydrolysis rate constant K2 by HPLC/UV analysis; assay type: ADME; settings: pig
[9] = molecular target: T1, Pancreatic triacylglycerol lipase; experiment: Prodrug conversion assessed as porcine pancreatic lipase mediated formation of 10-((4-(3,5-dimethoxystyryl)phenoxy)carbonylamino)decanoic acid by measuring hydrolysis rate constant by HPLC/UV analysis; assay type: ADME; settings: pig

Row | Drug uptake (Blood) | K [1] [h⁻¹] | Retention time [2] [min] | Drug uptake (Liver) | K [3] [h⁻¹] | K [4] [h⁻¹] | Drug uptake [5] | Drug uptake [6] | K [7] [h⁻¹] | K [8] [h⁻¹] | K [9] [h⁻¹] | SMILES
1 | Not Active | 9.49 | 5.8 to 6.5 | Active | 3.04 | 0.24 | Active | Active | – | – | – | CCCCCCCC/C=C\CCCCCCCC(=O)OCC(COC(=O)CCCCCCC/C=C\CCCCCCCC)OC(=O)CCCCCCCCCNC(=O)Oc1ccc(/C=C/c2cc(OC)cc(OC)c2)cc1
2 | Not Active | – | – | Active | – | – | Active | Active | 3.24 | 46.8 | 2.88 | CCCCCCCC/C=C\CCCCCCCC(=O)OCC(COC(=O)CCCCCCCCCNC(=O)Oc1ccc(/C=C/c2cc(OC)cc(OC)c2)cc1)OC(=O)CCCCCCC/C=C\CCCCCCCC (stereo not given)
